Assay results reported in ChEMBL document CHEMBL2407028, “Discovery of novel oxazolidinedione derivatives as potent and selective mineralocorticoid receptor antagonists” (Bioorg Med Chem Lett, 2013).

Columns and labels:
Rattus norvegicus [1] = assay: Dose normalized AUC in rat at 1 mg/kg, po; format: ADME, organism-based; set-up: dose 1 mg/kg, route oral; conditions: in vivo
Method in brief: (§1)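 Rats dosed at 1 mg/kg iv (n = 2) or 1 mg/kg po (n = 3), formulated at 1 mg/mL in PEG 200:water (70:30). Blood concentrations measured by LC/MS/MS after protein precipitation with acetonitrile.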

Rattus norvegicus [2] = assay: Dose normalized AUC in rat at 1 mg/kg, iv; format: ADME, organism-based; set-up: dose 1 mg/kg, route intravenous; conditions: in vivo; method in brief: as §1
[3] = Cmax in rat at 1 mg/kg, iv and 1 mg/lg, po; format: ADME, organism-based; set-up: dose 1 mg/kg, route oral; conditions: in vivo; method in brief: as §1
[4] = Half life in rat at 1 mg/kg, iv and 1 mg/lg, po; format: ADME, organism-based; set-up: dose 1 mg/kg, route oral; conditions: in vivo; method in brief: as §1
Rattus norvegicus [5] = assay: Volume of distribution at steady state in rat at 1 mg/kg, iv and 1 mg/lg, po; format: ADME, organism-based; set-up: dose 1 mg/kg, route oral; conditions: in vivo; method in brief: as §1
[6] = Oral bioavailability in rat at 1 mg/kg; format: ADME, organism-based; conditions: in vivo; method in brief: as §1
[7] = molecular target: T1, Mineralocorticoid receptor (Homo sapiens, UniProt P08235); assay: Antagonist activity at human mineralocorticoid receptor assessed as inhibition of binding to coactivator peptide by NH Pro assay
T1 sequence (P08235 whole entry): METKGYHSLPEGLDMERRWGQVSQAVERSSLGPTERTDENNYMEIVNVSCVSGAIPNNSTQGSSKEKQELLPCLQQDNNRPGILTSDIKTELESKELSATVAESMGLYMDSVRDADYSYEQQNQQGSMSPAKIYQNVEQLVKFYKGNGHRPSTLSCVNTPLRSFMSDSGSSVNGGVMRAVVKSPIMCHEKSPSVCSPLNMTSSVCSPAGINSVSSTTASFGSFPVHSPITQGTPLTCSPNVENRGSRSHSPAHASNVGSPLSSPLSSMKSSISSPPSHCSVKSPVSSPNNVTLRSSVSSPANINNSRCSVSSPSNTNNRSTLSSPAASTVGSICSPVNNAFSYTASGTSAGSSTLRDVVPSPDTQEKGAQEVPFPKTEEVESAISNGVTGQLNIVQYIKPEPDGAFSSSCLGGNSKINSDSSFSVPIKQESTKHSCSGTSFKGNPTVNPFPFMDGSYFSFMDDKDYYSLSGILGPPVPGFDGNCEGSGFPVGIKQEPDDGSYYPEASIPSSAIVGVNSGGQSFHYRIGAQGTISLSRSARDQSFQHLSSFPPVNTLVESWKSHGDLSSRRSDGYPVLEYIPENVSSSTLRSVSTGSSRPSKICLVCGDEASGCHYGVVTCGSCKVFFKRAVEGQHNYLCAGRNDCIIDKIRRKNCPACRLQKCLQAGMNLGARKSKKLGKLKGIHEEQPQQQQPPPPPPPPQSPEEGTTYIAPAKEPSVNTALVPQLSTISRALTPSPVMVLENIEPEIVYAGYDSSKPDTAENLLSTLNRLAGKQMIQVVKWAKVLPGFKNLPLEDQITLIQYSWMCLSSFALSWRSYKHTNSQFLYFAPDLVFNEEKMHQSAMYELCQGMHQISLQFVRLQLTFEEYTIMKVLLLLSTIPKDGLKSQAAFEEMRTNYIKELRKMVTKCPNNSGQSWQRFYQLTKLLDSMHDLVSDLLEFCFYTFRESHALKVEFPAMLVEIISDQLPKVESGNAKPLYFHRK

Estrogen receptor [8] = molecular target: T2, Estrogen receptor (Homo sapiens, UniProt P03372); assay: Antagonist activity at estrogen receptor alpha (unknown origin) by NH Pro assay
T2 sequence (P03372 whole entry): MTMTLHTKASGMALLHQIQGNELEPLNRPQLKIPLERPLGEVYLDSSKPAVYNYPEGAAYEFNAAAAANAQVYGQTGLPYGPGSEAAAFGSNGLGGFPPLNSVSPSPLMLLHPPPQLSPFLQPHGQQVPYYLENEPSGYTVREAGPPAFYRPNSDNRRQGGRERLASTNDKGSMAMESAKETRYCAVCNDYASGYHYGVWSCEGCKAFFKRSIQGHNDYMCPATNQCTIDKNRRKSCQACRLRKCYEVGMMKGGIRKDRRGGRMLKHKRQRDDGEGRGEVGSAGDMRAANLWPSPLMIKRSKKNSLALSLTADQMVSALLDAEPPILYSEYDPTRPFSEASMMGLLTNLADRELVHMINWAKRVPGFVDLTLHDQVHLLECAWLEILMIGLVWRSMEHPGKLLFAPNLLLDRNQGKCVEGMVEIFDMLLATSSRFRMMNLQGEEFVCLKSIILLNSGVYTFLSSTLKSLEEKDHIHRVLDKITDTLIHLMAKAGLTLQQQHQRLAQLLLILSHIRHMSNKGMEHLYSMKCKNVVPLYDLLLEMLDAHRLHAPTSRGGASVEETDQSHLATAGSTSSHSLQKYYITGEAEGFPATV

Estrogen receptor [9] = molecular target: T2, Estrogen receptor; assay: Agonist activity at estrogen receptor alpha (unknown origin) by NH Pro assay
Glucocorticoid receptor [10] = molecular target: T3, Glucocorticoid receptor (Homo sapiens, UniProt P04150); assay: Agonist activity at glucocorticoid receptor (unknown origin) by NH Pro assay
T3 sequence (P04150 whole entry): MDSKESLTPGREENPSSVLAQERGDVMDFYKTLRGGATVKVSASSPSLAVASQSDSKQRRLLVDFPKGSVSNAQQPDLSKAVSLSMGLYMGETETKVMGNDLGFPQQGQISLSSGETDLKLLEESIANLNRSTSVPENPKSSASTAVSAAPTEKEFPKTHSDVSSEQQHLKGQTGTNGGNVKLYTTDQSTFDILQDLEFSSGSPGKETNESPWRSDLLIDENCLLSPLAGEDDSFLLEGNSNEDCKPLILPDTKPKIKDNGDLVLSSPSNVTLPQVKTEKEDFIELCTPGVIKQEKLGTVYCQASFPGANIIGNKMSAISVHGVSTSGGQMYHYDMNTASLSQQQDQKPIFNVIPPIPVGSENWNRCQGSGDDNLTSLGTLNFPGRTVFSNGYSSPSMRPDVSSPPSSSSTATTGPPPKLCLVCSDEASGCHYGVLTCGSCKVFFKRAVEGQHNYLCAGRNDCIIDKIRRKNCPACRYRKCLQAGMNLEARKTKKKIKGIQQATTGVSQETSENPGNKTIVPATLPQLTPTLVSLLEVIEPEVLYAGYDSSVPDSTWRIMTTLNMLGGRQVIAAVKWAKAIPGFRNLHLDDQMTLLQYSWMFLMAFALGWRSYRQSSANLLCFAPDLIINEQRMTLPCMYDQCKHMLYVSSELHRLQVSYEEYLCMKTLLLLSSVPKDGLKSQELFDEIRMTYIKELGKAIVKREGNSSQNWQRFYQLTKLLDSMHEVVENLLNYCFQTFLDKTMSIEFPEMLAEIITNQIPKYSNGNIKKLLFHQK

Glucocorticoid receptor [11] = molecular target: T3, Glucocorticoid receptor; assay: Antagonist activity at glucocorticoid receptor (unknown origin) by NH Pro assay

SMILES | AUC/dose (Rattus norvegicus [1]) | AUC/dose (Rattus norvegicus [2]) | Cmax [3] | half-life [4] | Vdss (Rattus norvegicus [5]) | bioavailability [6] | IC50 [7] | IC50 (Estrogen receptor [8]) | EC50 (Estrogen receptor [9]) | EC50 (Glucocorticoid receptor [10]) | IC50 (Glucocorticoid receptor [11])
COc1cc(CNC(=O)[C@@]2(Cc3ccccc3)OC(=O)N([C@H](C)c3ccccc3)C2=O)cc(OC)c1 | 0.05 µM·kg·h/mg | 0.75 µM·kg·h/mg | 60 nM | 1.2 h | 2.8 L/kg | 7% | 0.054 µM | – | – | – | –
COC(=O)[C@@H]1CC2=CC(=O)CC[C@]2(C)[C@@]23O[C@@H]2C[C@@]2(C)[C@@H](CC[C@@]24CCC(=O)O4)[C@H]13 [EPLERENONE] | – | – | – | – | – | – | – | > 20 µM | > 20 µM | – | –
CC(=O)S[C@@H]1CC2=CC(=O)CC[C@]2(C)[C@H]2CC[C@@]3(C)[C@@H](CC[C@@]34CCC(=O)O4)[C@H]12 [SPIRONOLACTONE] | – | – | – | – | – | – | – | > 20 µM | > 20 µM | > 20 µM | 4.1 µM
